# Measured values as given in ChEMBL document CHEMBL4480390, “Cink4T, a quinazolinone-based dual inhibitor of Cdk4 and tubulin polymerization, identified via ligand-based virtual screening, for efficient anticancer therapy” (Eur J Med Chem, 2019).
# pEC50, pIC50: −log10 of the molar value. The source made the active and inactive calls. The calls are words filed in the database; no cut-off is given here.
# Tests used:
# [1] = molecular target: Cyclin-dependent kinase 4/cyclin D1 (Homo sapiens, UniProt P11802); assay: Inhibition of recombinant human N-terminal GST-tagged CDK4 (S4 to E303 residues)/Cyclin D1 (Q4 to I295 residues) expressed in sf9 cells using RBCTF as substrate measured after 1 hr by ADP-glo luminescence assay
# Procedure, shortened: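 ADP-Glo luminescence assay of Cdk4–cyclin D1 with RBCTF substrate, 200 ng enzyme, ATP 125 µM (2.5x working mix), Tris/MgCl2/BSA/DTT/MnCl2 buffer, 1 h at 21°C, then two 40-min reagent steps. IC50 from a four-parameter variable-slope sigmoidal fit of inhibition against concentration; mean ± SD from three independent experiments.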
# [2] = molecular target: Cyclin-dependent kinase 1/cyclin B1 (Homo sapiens, UniProt P06493); assay: Inhibition of recombinant human N-terminal GST/His6-tagged CDK1 (M1 to M297 residues)/CyclinB1 (M1 to V433 residues) expressed in Sf9 insect cells using RBCTF as substrate measured after 1 hr by ADP-glo luminescence assay
# CDK6/cyclin D1 = CDK6/cyclin D1 (Homo sapiens, UniProt Q00534); assay: Inhibition of CDK6/cyclin D1 (unknown origin) using RBER-CHKtide as substrate measured after 1 hr by ADP-glo luminescence assay; type: protein-complex assay
# Procedure, shortened: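 ADP-Glo kinase assay with 200 ng Cdk-cyclin enzyme, ATP (125 µM in 2.5x mix) and 25 µg substrate (RBCTF or RBER-CHKtide, per Cdk). Buffer: Tris, MgCl2, BSA, DTT, MnCl2 cofactor, DMSO. Reaction 1 h at 21°C; ADP-Glo 40 min, then detection reagent 40 min. Luminescence read. IC50 by 4-parameter fit; three independent experiments.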
# Cytochrome P450 1A1 = molecular target: T1, Cytochrome P450 1A1 (Homo sapiens, UniProt P04798); assay: Inhibition of recombinant human CYP1A1 expressed in baker's yeast-derived microsomes using 7-ethoxyresorufin as substrate by fluorescence assay; type: ADME
# T1 sequence (P04798 whole entry): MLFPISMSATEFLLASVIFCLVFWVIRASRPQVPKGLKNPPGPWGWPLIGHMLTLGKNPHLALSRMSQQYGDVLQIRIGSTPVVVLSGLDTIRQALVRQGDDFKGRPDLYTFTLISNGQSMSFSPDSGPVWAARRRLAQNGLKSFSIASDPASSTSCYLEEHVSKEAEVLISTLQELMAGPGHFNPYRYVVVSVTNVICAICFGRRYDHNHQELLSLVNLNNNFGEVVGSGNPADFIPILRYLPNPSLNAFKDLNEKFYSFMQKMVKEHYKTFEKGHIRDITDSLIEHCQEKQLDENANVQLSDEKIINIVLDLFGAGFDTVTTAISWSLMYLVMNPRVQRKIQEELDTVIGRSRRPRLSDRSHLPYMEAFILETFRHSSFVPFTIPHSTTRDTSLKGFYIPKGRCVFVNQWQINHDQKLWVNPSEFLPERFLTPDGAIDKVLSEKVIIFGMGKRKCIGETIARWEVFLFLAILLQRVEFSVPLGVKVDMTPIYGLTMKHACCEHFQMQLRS
# T47D [3] = assay: Cell cycle arrest in human T47D cells assessed as ratio of G1 to S phase at 0.75 uM measured after 18 hrs by propidium iodide staining based flow cytometry (reference value: 2.65); type: functional
# T47D [4] = assay: Cell cycle arrest in human T47D cells assessed as accumulation at sub-G1 phase at 0.75 uM measured after 18 hrs by propidium iodide staining based flow cytometry relative to control; type: functional
# T47D [5] = assay: Cell cycle arrest in human T47D cells assessed as accumulation at sub-G1 phase at 1.5 uM measured after 18 hrs by propidium iodide staining based flow cytometry relative to control; type: functional
# [6] = molecular target: Cyclin-dependent kinase 4/cyclin D1 (Homo sapiens) (UniProt P11802+P24385); assay: Inhibition of CDK4/cyclin D1 in human T47D cells assessed as reduction in phosphorylation of pRb at Ser795 residues at 0.75 to 1.5 uM measured after 18 hrs by Western blot analysis; type: cell-based
# Procedure, shortened: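 T47D cells left untreated or treated 18 h at 0.75 or 1.5 µM. Western blots probed with phospho-specific pRb antibodies (Ser780, Ser795, Ser807/811) and a total-pRb antibody; HRP-conjugated secondary for detection.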
# T47D [7] = assay: Cell cycle arrest in human T47D cells assessed as accumulation at sub-G1 phase at 1.5 uM treated 18 hrs post serum-starvation measured after 18 hrs in presence of fresh medium containing FBS by propidium iodide staining based flow cytometry relative to control; type: functional
# Calu-1 [8] = assay: Cell cycle arrest in human Calu1 cells assessed as increase in accumulation at S phase at 1.8 uM treated 18 hrs post serum-starvation measured after 18 hrs in presence of fresh medium containing FBS by propidium iodide staining based flow cytometry relative to control; type: functional
# MDA-MB-468 = assay: Cell cycle arrest in human MDA-MB-468 cells assessed as accumulation at sub-G1 phase at 10.85 uM measured after 18 hrs by propidium iodide staining based flow cytometry relative to control; type: functional
# A549 [9] = assay: Cell cycle arrest in human A549 cells assessed as ratio of G1 to S phase at 0.8 uM measured after 18 hrs by propidium iodide staining based flow cytometry (reference value: 2.7); type: functional
# A549 [10] = assay: Cell cycle arrest in human A549 cells assessed as accumulation at G0/G1 phase at 1.6 uM measured after 18 hrs by propidium iodide staining based flow cytometry (reference value: 58%); type: functional
# A549 [11] = assay: Up regulation of cyclin-B1 expression in human A549 cells at 0.8 to 1.6 uM measured after 18 hrs by Western blot analysis; type: functional, cell-based
# A549 [12] = assay: Effect on CDK1 expression in human A549 cells at 0.8 to 1.6 uM measured after 18 hrs by Western blot analysis; type: functional, cell-based
# A549 [13] = assay: Cell cycle arrest in human A549 cells assessed as ratio of G1 to S phase at 0.8 uM treated 32 hrs post mimosine addition measured after 18 hrs in presence of fresh medium by propidium iodide staining based flow cytometry (reference value: 2.5); type: functional
# A549 [14] = assay: Cell cycle arrest in human A549 cells assessed as accumulation at S phase at 0.8 uM treated 32 hrs post mimosine addition measured after 18 hrs in presence of fresh medium by propidium iodide staining based flow cytometry (reference value: 23%); type: functional
# A549 [15] = assay: Cell cycle arrest in human A549 cells assessed as ratio of G1 to S phase at 1.6 uM treated 32 hrs post mimosine addition measured after 18 hrs in presence of fresh medium by propidium iodide staining based flow cytometry (reference value: 2.5); type: functional
# A549 [16] = assay: Cell cycle arrest in human A549 cells assessed as accumulation at G2/M phase at 1.6 uM treated 32 hrs post mimosine addition measured after 18 hrs in presence of fresh medium by propidium iodide staining based flow cytometry (reference value: 14%); type: functional
# Calu-1 [17] = assay: cells; conditions: Homo sapiens, Calu-1, 72 h
# T47D [18] = assay: cells; conditions: Homo sapiens, 72 h
structure (smiles),measurement,setting,value
O=C(COc1ccc(-c2nc3ccccc3c(=O)[nH]2)cc1)Nc1cccc(Cl)c1,pIC50,[1],6.33
same,pIC50,[2],< 4.30
same,pIC50,CDK6/cyclin D1,< 4.00
same,pIC50,Cytochrome P450 1A1,< 5.30
same,Ratio,T47D [3],22
same,Activity,T47D [4],0%
same,Activity,T47D [5],20%
same,inhibition,[6],Active
same,Activity,T47D [7],18.6%
same,Activity,Calu-1 [8],-0.8%
same,Activity,MDA-MB-468,0%
same,Ratio,A549 [9],6.5
same,Activity,A549 [10],12%
same,Activity,A549 [11],inactive
same,Activity,A549 [12],inactive
same,Ratio,A549 [13],1.07
same,Activity,A549 [14],24%
same,Ratio,A549 [15],0.6
same,Activity,A549 [16],68%
same,pEC50,Calu-1 [17],6.05
same,pEC50,T47D [18],6.12
